Test results as given in article PMC10213863 (Cell Reports Medicine, 2023).

Legend:
TLR7 [1] = molecular target: T1, TLR7 (Homo sapiens, UniProt Q9NYK1); assay: Ramos Blue NF-κB/AP-1 reporter B cell line, TLR7 stimulation; type: cell-based; conditions: Ramos cells, mean ± SD
T1 sequence (Q9NYK1 27-1049): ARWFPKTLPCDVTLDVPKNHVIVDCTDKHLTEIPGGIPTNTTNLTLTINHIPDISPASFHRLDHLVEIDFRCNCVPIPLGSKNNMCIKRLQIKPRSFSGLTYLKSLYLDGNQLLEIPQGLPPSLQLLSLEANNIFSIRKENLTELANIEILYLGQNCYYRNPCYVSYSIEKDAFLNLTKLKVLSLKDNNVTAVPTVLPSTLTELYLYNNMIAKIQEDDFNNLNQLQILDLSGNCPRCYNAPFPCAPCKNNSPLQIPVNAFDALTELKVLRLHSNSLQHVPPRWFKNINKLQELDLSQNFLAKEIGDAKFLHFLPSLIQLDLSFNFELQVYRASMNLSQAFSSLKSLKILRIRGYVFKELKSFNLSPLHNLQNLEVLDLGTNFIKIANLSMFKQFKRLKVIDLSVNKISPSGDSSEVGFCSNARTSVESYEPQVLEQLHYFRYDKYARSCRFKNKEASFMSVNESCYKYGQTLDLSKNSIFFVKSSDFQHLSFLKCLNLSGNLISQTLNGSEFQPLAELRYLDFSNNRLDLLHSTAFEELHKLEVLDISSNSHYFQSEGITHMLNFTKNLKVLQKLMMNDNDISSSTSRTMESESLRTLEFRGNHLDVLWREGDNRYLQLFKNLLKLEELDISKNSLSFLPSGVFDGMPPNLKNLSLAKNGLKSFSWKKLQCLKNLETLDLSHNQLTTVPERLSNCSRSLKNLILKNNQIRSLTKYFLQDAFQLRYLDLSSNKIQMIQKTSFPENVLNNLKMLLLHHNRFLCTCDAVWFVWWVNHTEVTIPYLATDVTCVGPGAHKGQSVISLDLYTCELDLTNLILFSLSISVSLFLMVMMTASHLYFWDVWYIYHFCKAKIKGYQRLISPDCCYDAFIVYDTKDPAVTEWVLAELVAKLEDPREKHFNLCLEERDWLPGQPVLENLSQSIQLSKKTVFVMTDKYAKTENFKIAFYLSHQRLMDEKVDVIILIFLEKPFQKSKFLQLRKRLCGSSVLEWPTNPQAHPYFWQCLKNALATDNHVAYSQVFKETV
In short: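 Ramos Blue B reporter cells were pre-treated 30 min at 37°C, 5% CO2 with increasing concentrations of test compound or 0.25% v/v DMSO. They were then stimulated with the respective agonist, and reporter activity was read.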

NZB/W F1 mice = assay: NZB/W F1 model repeated at a different site, therapeutic twice-daily oral dosing; type: in vivo, mouse
In short: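 This repeat NZB/W F1 study had three differences. Mice were included at dipstick proteinuria score 2 (0.3–1 mg/mL), proteinuria was scored by dipstick, and test compound was given orally b.i.d. rather than in food. Kidney IgM and IgG deposits were quantified as positively stained area over total section area on ten sections per mouse, then averaged.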

TLR4 = TLR4 (Homo sapiens, UniProt O00206); assay: Human PBMC cytokine secretion, TLR4 agonist; type: cell-based; conditions: human PBMCs; up to 10 μM; n = 5 donors
TLR4, sequence (O00206 24-839): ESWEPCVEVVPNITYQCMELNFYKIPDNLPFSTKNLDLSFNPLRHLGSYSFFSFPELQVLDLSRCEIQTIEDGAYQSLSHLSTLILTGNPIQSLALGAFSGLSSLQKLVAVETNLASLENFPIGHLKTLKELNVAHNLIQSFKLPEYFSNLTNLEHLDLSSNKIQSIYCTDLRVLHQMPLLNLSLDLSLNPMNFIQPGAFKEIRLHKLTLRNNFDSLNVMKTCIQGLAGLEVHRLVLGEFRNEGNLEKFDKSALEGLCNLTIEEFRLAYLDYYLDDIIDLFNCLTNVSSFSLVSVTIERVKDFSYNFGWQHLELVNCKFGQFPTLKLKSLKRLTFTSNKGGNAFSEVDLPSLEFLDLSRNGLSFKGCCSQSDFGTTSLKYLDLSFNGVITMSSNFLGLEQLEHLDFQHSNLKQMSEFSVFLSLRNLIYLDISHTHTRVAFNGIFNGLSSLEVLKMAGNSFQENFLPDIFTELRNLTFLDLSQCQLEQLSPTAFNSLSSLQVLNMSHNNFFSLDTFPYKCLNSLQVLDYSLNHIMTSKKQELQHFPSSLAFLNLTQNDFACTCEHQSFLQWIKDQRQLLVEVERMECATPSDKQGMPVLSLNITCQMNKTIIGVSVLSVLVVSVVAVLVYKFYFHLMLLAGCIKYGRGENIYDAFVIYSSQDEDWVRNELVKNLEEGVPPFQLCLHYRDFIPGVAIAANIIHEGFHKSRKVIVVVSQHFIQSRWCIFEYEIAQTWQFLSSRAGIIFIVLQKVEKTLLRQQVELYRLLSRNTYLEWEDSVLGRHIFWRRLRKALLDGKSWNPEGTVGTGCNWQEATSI
TLR4, sequence (Q9Y6Y9 19-160 partner): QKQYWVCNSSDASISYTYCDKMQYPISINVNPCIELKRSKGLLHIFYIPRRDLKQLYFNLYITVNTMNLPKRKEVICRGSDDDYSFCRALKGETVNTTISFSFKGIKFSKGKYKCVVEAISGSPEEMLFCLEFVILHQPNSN
In short: (§1)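 Human PBMCs were pre-incubated 30 min with test compound, then stimulated with the respective TLR or IL-1R agonist at doses from earlier work. Cytokines in supernatants were quantified by immunoassay. Viability across the dose range was checked by CellTiter-Glo.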

TLR1/2 = TLR1/2 (Homo sapiens, UniProt O60603+Q15399); assay: Human PBMC cytokine secretion, TLR1/2 agonist; type: cell-based; conditions: human PBMCs; up to 10 μM; n = 5 donors, data not shown
TLR1/2, sequence (Q15399 25-786): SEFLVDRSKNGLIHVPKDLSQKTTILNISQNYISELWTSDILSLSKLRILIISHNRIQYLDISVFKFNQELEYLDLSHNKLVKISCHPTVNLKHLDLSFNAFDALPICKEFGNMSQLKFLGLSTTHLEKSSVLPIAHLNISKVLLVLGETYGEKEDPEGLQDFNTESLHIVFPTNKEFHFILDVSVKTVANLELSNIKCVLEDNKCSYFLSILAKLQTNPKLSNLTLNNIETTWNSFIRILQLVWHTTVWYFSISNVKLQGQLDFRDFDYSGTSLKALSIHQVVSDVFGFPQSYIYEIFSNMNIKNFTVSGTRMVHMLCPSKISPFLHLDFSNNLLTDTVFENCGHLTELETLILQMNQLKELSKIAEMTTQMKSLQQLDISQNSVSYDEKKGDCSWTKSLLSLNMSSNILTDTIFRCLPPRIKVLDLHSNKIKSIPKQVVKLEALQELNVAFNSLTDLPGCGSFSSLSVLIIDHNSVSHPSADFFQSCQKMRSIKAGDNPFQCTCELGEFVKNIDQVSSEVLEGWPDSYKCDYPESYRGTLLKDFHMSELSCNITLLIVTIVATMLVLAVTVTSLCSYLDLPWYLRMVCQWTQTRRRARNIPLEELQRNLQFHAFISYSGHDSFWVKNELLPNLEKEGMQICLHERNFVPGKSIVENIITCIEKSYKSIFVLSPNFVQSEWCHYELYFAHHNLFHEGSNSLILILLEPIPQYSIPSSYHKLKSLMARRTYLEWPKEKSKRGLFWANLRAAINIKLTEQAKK
TLR1/2, sequence (O60603 21-784): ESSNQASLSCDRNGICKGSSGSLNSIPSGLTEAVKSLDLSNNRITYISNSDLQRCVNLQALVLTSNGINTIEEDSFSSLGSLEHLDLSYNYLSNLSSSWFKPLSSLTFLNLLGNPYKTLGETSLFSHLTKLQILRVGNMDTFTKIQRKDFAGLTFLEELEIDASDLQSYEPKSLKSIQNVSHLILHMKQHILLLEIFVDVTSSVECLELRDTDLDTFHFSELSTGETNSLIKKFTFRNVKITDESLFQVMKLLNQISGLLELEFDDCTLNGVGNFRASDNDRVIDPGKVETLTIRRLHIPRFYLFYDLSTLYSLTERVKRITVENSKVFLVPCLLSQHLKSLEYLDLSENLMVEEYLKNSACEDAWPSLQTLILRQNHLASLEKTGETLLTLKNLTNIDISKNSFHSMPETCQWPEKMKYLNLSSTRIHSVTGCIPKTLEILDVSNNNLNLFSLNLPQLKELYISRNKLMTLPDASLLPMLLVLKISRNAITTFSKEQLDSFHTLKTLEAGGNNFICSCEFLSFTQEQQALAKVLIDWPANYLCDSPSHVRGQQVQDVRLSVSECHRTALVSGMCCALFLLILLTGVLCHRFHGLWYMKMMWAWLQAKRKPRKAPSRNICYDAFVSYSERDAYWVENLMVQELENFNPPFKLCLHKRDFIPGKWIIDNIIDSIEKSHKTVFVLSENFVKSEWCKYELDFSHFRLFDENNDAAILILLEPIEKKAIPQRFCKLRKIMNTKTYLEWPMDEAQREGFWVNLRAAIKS
In short: as §1

TLR7 [2] = molecular target: T1, TLR7; assay: Human PBMC assay, ssRNA-induced IFN-α; type: cell-based; conditions: human PBMCs, mean ± SEM (n)
In short: as §1

TLR8 = molecular target: T2, TLR8 (Homo sapiens, UniProt Q9NR97); assay: Human whole blood assay, ssRNA-TNF; type: cell-based
T2 sequence (Q9NR97 27-1041): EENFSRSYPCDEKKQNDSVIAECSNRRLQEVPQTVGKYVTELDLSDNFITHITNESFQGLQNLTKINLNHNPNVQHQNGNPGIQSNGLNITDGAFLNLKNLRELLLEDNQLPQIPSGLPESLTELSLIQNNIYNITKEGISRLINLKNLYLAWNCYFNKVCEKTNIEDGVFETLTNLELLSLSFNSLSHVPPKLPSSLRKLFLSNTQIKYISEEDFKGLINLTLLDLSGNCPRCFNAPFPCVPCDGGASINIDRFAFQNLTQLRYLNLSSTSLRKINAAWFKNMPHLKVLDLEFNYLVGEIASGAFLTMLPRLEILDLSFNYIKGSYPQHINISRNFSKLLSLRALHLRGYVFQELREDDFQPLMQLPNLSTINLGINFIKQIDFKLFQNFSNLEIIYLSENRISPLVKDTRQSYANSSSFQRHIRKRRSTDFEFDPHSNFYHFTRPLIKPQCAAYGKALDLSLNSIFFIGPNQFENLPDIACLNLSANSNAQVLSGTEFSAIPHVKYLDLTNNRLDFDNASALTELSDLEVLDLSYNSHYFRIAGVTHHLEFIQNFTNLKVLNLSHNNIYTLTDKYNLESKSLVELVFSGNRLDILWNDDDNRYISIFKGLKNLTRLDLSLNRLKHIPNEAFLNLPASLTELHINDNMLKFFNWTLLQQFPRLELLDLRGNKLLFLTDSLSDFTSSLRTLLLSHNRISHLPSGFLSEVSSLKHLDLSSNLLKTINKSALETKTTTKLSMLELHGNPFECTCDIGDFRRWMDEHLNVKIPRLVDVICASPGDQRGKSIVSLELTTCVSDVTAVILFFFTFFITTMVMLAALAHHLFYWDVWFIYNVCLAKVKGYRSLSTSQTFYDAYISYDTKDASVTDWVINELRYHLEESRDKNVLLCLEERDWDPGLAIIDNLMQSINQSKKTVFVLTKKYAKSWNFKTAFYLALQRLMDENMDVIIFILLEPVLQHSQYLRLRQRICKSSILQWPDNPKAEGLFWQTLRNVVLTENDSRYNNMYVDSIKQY
In short: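 Fresh human blood or 129/Sv mouse blood was taken into citrate and diluted 1:1 with RPMI1640. It was pre-incubated 30 min at 37°C, 5% CO2 with increasing concentrations of test compound or 0.25% v/v DMSO (final). Blood was then stimulated with TLR agonists at doses from earlier work, or with R848 (3 μM), and cytokines were quantified. Viability was checked by ATPlite luminescence.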

[3] = therapeutic b.i.d. p.o. after robust proteinuria

Cc1cc(N2CCc3c(c(C)nn3CC34CCC(NC(=O)[C@@H]5COCCN5)(CC3)CC4)C2)c2cnn(C)c2n1 [MHV370, (S)-N-(4-((5-(1,6-dimethyl-1H-pyrazolo[3,4-b]pyridin-4-yl)-3-methyl-4,5,6,7-tetrahydro-1H-pyrazolo[4,3-c]pyridin-1-yl)methyl)bicyclo[2.2.2]octan-1-yl)morpholine-3-carboxamide]
IC50 (TLR7 [1]; IC50, CL307-driven reporter gene activity, CL307): 15 ± 10 nM
IC50 (TLR7 [1]; read-out: IC50, R848-driven reporter gene activity, R848): 7 ± 0.1 nM
IgM and IgG deposition in kidneys (histology) (NZB/W F1 mice; therapeutic b.i.d. p.o.): substantially reduced
proteinuria (dipstick score) (NZB/W F1 mice; [3]): reduced proteinuria
survival (NZB/W F1 mice; [3]): increased survival
interference with cytokine secretion, TLR4 agonist (TLR4): did not significantly interfere
interference with cytokine secretion, TLR1/2 agonist (TLR1/2): did not significantly interfere
IC50 (TLR7 [2]): 4.1 ± 0.4 nM
IC50 (TLR8): 31 ± 4.4 nM
